Results as given in ChEMBL document CHEMBL1255244, “Antimycobacterial Activity and Mechanism of Action of NAS-91” (2008).
Values after ≈ are worked out from the molar mass of the structure shown. Active and inactive are the calls of the source. The rule behind the calls is not given here.

Assays:
[1] = test system: BCG; test: Inhibition of delta-9 desaturase activity in Mycobacterium bovis BCG cell extract 1173P2 assessed as inhibition of oleic acid synthesis at 25 ug/ml after 1 hr in presence of NADPH and [1-14C]stearoyl-CoA; assay type: cell-free; set-up: scale not given: the % may be the effect or the level left; conditions: Mycobacterium bovis BCG str. Pasteur 1173P2
In short: (§1)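 Cell-free assay. BCG grown in Sauton's with 20 µg/ml FeSO4, French-press lysed in 0.25 M sucrose. 1 mg lysate, 1 µmol NADPH, phosphate buffer pH 7.2, in 1 ml. Inhibitor preincubated 10 min at 37°C, then 0.25 µCi [1-14C]stearoyl-CoA added, 37°C 1 h. Saponified, methylated, [14C]oleate band scraped and counted. Triplicates, one of two experiments, mean ± SEM.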

[2] = Antimycobacterial activity against Mycobacterium bovis BCG 1173P2; assay type: functional, Mycobacterium bovis BCG str. Pasteur 1173P2; conditions: Mycobacterium tuberculosis variant bovis BCG
In short: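 M. bovis BCG on Middlebrook 7H11 agar with OADC and increasing inhibitor concentrations. Serial 10-fold dilutions of actively growing culture plated, 37°C for 10 to 14 days.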

[3] = test system: Mycobacterium bovis BCG str. Pasteur 1173P2; test: Antimycobacterial activity against Mycobacterium bovis BCG 1173P2 assessed as inhibition of oleic acid methyl ester synthesis at 100 ug/ml after 8 hrs; assay type: functional
In short: (§2)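 BCG in Sauton's medium, drug 8 h, then [14C]acetate labelling for 16 h. Methyl esters resolved by 2-D TLC: first dimension without silver, hexane-ethyl acetate 19:1 run twice; then silver nitrate layer, petroleum ether-diethyl ether 17:3 run three times. Triplicates, one of three experiments, mean ± SEM, Student's t test.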

[4] = test system: Mycobacterium bovis BCG str. Pasteur 1173P2; test: Antimycobacterial activity against Mycobacterium bovis BCG 1173P2 assessed as inhibition of oleic acid methyl ester synthesis after 8 hrs; assay type: functional; in short: as §2
[5] = test system: Mycobacterium bovis BCG str. Pasteur 1173P2; test: Antimycobacterial activity against Mycobacterium bovis BCG 1173P2 assessed as inhibition of mycolic acid biosynthesis; assay type: functional
In short: (§3)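 Mid-log BCG in Sauton's medium, drug at 37°C for 8 h, then 1 µCi/ml [2-14C]acetate for 16 h. Cells PBS-washed, hydrolysed in 15% tetrabutylammonium hydroxide at 100°C overnight, methylated with CH3I. TLC: MAME bands scraped and counted; FAMEs (50,000 cpm) on reverse-phase TLC, chloroform-methanol 2:3. INH 1 µg/ml positive control. Triplicates, one of three experiments, mean ± SEM.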

[6] = test system: BCG 1173P2; test: Inhibition of delta-9 desaturase activity in Mycobacterium bovis BCG 1173P2 cell extract assessed as inhibition of oleic acid synthesis at 10 to 100 ug/ml after 1 hr in presence of NADPH and [1-14C]stearoyl-CoA; assay type: cell-free; conditions: Mycobacterium bovis BCG str. Pasteur 1173P2; in short: as §1
[7] = test system: Mycolicibacterium smegmatis; test: Antimycobacterial activity against Mycobacterium smegmatis at 100 ug/ml after 15 to 20 days by agar proportion method; assay type: functional, organism-based
[8] = test system: Mycobacterium bovis BCG str. Pasteur 1173P2; test: Antimycobacterial activity against Mycobacterium bovis BCG 1173P2 assessed as inhibition of FAS-2 activity at 5 ug/ml after 8 hrs; assay type: functional; in short: as §3
[9] = test system: Mycobacterium bovis BCG str. Pasteur 1173P2; test: Antimycobacterial activity against Mycobacterium bovis BCG 1173P2 assessed as inhibition of mycolic acid biosynthesis at 100 ug/ml after 8 hrs; assay type: functional; set-up: scale not given: the % may be the effect or the level left; in short: as §3
[10] = test system: Mycobacterium tuberculosis; test: Antimycobacterial activity against Mycobacterium tuberculosis H37Rv at 10 ug/ml after 15 to 20 days by agar proportion method; assay type: functional
In short: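 Agar proportion method. H37Rv grown in 7H9 at 37°C with shaking to OD600 1.0. Diluted log-phase culture giving about 1,000 CFU plated on 7H11+OADC control and drug-containing plates, incubated 37°C.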

| Structure (SMILES) | Activity [1] | MIC [2] | Activity [3] | Activity [4] | Activity [5] | Activity [6] | Activity [7] | Activity [8] | Activity [9] | Activity [10] |
| --- | --- | --- | --- | --- | --- | --- | --- | --- | --- | --- |
| O=C(CC(=O)C(F)(F)F)c1ccc([N+](=O)[O-])cc1 | 25% | 50 mg/L (≈ 191 µM) | Active | Dose-dependent effect | – | – | – | – | – | – |
| Oc1ccc(Cl)cc1Oc1ccc(Cl)c2cccnc12 | 75% | 10 mg/L (≈ 32.7 µM) | Active | Dose-dependent effect | Active | Dose-dependent effect | inactive | Active | 55% | 99% |
